The results in this text go back to ChEMBL document CHEMBL4673287, “Synthesis and biological evaluation of novel antipsychotic trans-4-(2-(1,2,4,5-tetrahydro-3H-benzo[d]azepin-3-yl)ethyl)cyclohexan-1-amine derivatives targeting dopamine/serotonin receptor subtypes” (Bioorg Med Chem Lett, 2021).

Assay [1] has as its target T1, Adrenergic receptor alpha-1 (Homo sapiens, UniProt P35348+P25100+P35368).
T1 sequence (P35348 whole entry): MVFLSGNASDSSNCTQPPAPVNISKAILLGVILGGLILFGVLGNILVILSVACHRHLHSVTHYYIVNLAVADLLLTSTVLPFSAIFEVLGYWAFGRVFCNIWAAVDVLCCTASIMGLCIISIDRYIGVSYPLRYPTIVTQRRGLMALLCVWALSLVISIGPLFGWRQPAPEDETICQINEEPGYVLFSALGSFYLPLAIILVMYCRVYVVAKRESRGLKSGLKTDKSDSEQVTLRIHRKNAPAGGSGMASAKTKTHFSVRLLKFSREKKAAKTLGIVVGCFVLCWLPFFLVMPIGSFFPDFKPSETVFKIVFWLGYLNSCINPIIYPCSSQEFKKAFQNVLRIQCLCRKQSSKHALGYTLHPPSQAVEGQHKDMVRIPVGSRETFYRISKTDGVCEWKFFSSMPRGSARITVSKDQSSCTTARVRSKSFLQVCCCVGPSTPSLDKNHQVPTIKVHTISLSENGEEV
T1 sequence (P25100 whole entry): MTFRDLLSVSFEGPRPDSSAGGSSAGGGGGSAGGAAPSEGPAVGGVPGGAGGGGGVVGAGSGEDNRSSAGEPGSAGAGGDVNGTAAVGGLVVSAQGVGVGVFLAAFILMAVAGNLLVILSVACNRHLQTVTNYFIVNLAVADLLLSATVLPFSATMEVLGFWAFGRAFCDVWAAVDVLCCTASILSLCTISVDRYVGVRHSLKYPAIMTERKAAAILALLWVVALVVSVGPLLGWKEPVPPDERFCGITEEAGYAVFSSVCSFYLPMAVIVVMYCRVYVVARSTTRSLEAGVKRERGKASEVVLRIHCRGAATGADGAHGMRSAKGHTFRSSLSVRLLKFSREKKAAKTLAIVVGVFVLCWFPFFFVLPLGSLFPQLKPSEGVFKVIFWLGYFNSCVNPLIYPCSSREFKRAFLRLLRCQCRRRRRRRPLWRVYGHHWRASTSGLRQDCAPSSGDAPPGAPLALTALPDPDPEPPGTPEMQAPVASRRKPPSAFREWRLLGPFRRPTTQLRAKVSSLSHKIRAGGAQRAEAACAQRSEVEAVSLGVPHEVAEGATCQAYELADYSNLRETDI
T1 sequence (P35368 whole entry): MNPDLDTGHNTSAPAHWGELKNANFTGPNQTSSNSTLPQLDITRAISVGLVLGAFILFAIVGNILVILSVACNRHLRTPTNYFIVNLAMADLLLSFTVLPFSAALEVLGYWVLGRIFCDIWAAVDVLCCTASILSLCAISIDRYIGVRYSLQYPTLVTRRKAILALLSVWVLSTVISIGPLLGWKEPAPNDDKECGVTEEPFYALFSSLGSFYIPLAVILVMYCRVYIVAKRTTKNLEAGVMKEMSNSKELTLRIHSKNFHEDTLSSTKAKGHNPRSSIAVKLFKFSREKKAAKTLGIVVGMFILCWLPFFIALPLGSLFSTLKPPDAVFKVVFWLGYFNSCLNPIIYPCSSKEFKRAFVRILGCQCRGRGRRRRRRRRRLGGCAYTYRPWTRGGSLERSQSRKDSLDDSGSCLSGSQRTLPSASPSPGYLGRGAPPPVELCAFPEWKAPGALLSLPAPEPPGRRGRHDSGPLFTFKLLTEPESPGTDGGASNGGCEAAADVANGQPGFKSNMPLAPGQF
Kind of assay: Binding affinity to adrenergic alpha1 receptor (unknown origin). The assay is classed as protein assay.

For assay [2], the target named is T2, Adrenergic receptor alpha-1 (Rattus norvegicus, UniProt P15823+P23944+P43140).
T2 sequence (P15823 whole entry): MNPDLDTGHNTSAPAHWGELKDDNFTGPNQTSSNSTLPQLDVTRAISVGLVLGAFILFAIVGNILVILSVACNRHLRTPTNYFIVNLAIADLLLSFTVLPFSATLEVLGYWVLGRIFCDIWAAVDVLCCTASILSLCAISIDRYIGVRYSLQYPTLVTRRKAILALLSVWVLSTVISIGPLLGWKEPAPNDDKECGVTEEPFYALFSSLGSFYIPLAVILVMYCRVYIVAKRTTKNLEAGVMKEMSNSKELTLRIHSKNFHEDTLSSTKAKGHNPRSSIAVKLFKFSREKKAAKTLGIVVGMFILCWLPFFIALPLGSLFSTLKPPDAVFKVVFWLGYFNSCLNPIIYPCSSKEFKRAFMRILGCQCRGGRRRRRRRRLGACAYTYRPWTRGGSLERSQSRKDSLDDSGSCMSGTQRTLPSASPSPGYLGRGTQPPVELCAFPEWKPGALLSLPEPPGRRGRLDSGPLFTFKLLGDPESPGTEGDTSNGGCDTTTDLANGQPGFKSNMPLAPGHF
T2 sequence (P23944 whole entry): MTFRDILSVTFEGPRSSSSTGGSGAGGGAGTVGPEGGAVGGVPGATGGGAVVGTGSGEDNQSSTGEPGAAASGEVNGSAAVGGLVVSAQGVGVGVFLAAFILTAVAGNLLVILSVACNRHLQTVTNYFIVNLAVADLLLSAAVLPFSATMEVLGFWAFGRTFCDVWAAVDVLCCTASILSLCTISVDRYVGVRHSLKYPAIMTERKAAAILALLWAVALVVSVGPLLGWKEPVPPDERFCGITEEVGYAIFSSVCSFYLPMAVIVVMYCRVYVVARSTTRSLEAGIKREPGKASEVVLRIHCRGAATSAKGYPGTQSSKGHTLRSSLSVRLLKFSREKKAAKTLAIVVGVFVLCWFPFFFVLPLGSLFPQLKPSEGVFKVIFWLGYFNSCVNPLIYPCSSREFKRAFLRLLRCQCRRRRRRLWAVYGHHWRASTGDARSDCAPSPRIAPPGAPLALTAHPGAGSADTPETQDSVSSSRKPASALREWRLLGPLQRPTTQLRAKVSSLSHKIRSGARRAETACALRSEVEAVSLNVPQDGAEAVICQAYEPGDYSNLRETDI
T2 sequence (P43140 whole entry): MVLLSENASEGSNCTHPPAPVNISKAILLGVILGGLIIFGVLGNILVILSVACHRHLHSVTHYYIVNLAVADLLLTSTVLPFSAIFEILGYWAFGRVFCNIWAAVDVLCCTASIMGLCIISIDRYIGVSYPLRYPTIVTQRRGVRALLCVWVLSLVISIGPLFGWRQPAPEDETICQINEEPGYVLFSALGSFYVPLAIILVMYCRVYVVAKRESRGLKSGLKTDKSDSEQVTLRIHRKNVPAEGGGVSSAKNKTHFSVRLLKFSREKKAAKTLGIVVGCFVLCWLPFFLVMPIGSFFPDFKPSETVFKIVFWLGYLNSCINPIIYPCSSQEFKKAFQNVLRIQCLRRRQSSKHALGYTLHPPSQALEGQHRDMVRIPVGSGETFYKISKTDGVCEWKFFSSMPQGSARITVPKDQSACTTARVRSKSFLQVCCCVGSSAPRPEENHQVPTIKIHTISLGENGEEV
Nature of the assay: Displacement of [3H]-prazosin from adrenergic alpha1 in rat cerebral cortex. It counts as tissue-based. In a few lines:
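Eight-concentration displacement curves, two independent experiments in duplicate, value is the mean Ki.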
(Displacement assays read how much labelled ligand stays bound in the presence of the test substance.)

A further assay concerns Rattus norvegicus. Nature of the assay: Antipsychotic activity in orally dosed Sprague-Dawley rat assessed as inhibition of PCP-induced hyperactivity administered 20 mins before PCP stimulation and measured after 1 hr. It counts as functional, organism-based. The note with it: dose 1-10 mg/kg, time 80.0 min. In a few lines: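 Male Sprague-Dawley rats dosed orally 20 min before PCP (5 mg/kg) injection. Locomotor activity recorded for 1 h after PCP, read as total travel distance. Mean ± standard error of the mean, n = 8-10 per group.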

In general, Ki refers to a measure of affinity in units of concentration, obtained from inhibition or displacement. Read a high Ki as a looser hold on the target. Turning to `CN1CC2c3ccccc3Oc3ccc(Cl)cc3C2C1` (stereo not drawn) [ASENAPINE], the Ki in assay [1] is on record as 1.2 nmol/L. Turning to `CN(C)C(=O)N[C@H]1CC[C@H](CCN2CCN(c3cccc(Cl)c3Cl)CC2)CC1` [CARIPRAZINE], in assay [2], the Ki worked out at 155 nM. In the assay on Rattus norvegicus, the Activity result is “Dose-dependent effect”.
